Experimental data of several laboratories.
Target: Mitogen-activated protein kinase kinase kinase kinase 4 (MAP4K4, Homo sapiens, UniProt O95819)

| SMILES | test | conditions | endpoint | value |
| --- | --- | --- | --- | --- |
| CC(C)(O)[C@H]1CC[C@H](Nc2ccc3ncc(-c4cccc(C(F)(F)F)c4)n3n2)CC1 | enzyme activity, inhibitor | 1 µM | remaining activity | 90.6% |
| CN1CC(Oc2cnc(C#N)cc2-c2ccn3nc(NC(=O)C4CC4)cc3c2)C1 | enzyme activity, inhibitor | 1 µM | inhibition | 13% |
| O=C(O)c1cc(-c2ccc(C3CCNCC3)cc2)c2ccc(-c3ccc(C(F)(F)F)cc3)cc2c1 | cell-free assay, competition with immobilised ligand | 1 µM | remaining binding | 87% |
| CC(C)(C)c1nc(-c2cccc(NS(=O)(=O)c3c(F)cccc3F)c2F)c(-c2ccnc(N)n2)s1 | enzyme activity, inhibitor, radiometric | 1 µM | remaining activity | 95% |
| CC/C(=N\NC(=O)NCc1cccc(O)c1)c1ccc(O)c(C)c1O | enzyme activity, inhibitor | 0.1 µM | inhibition | 3.8% |
| COc1cc2ncnc(Nc3ccc(Oc4ccccc4)cc3C)c2cc1OC | enzyme activity, inhibitor | 1 µM | inhibition | 6% |
| O=C(Nc1cnn(-c2csc(C(=O)NC3COC3)c2)c1)Nc1c(F)cccc1Cl | enzyme activity, inhibitor | 5 µM | remaining activity | 90.4% |
| O=C(NC[C@@H]1[C@H]2CN(C(=O)OCc3cc(C(F)(F)F)cc(C(F)(F)F)c3)C[C@@H]12)c1ccc2[nH]nnc2c1 | cell-free assay, competition with immobilised ligand | 1 µM | remaining binding | 100% |
| O=C1Nc2ccc(Cl)cc2C1=Cc1cc(Cl)c(O)c(Cl)c1 | cell-free assay | 0.5 µM | remaining signal | 4.48% |
| CO[C@@H](C)c1c(Nc2ccc([C@@H](N(C)C(=O)C3CCS(=O)(=O)CC3)C(F)(F)F)cc2)cnc2cc(Cl)nn12 | cell-free assay, competition with immobilised ligand | 1 µM | remaining binding | 100% |
| Cc1ccc(Nc2nccc(N(C)c3ccc4c(C)n(C)nc4c3)n2)cc1S(N)(=O)=O | enzyme activity, inhibitor | 0.5 µM | remaining activity | 77.4% |
| CCCCN(CCCC)C(=O)CN1C[C@H](c2cc(OC)c3c(c2)OCO3)[C@@H](C(=O)O)[C@@H]1CC(C)(C)CCC | cell-free assay, competition with immobilised ligand | 1 µM | remaining binding | 100% |
| Oc1cccc(-c2nc(N3CCOCC3)c3oc4ncccc4c3n2)c1 | cell-free assay | 0.5 µM | remaining signal | 91.4% |
| COc1cc(Cl)c(C(=O)N[C@@H](CN[C@H]2CC[C@@H](N)CC2)Cc2ccc(C#N)cc2)cc1-c1ccc(CN[C@H](C)c2ccc(C)cc2)o1 | enzyme activity, inhibitor | 1 µM | remaining activity | 96% |
| O=C(Nc1cnn(-c2csc(C(=O)NC3COC3)c2)c1)Nc1ccccc1Cl | enzyme activity, inhibitor | 5 µM | remaining activity | 81.1% |
| Cc1c(NC(=O)c2cc(C(N)=O)nc3cc(F)ccc23)c(C(F)(F)F)nn1Cc1ccc(C(C)(C)C)cc1 | cell-free assay, competition with immobilised ligand | 1 µM | remaining binding | 76% |
| N#CCCc1ccc2c(c1)-c1[nH]c3ccc([N+](=O)[O-])cc3c1CC(=O)N2 | cell-free assay | 0.5 µM | remaining signal | 6.82% |
